Rows were chosen to be rich in hits. Some 3.6% of all compounds tested hit in one or more screens of this group.
UCH37 DUB inh: human UCH37 deubiquitinating enzyme inhibition; Q9Y5K5; purified proteasome/UCH37, Ub-AMC cleavage fluorescence; inhibition, % (test concentration not listed); hit rate 0.33% among 330,000; AID 588478;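 active = mean inhibition over replicate wells above about 20%, limit read from the data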;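 note: 0% = compound-free wells with enzyme and 100% = wells lacking proteasome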
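Test system – human UCH37 enzyme supplied as purified proteasome complex · Incubation – 30 min preincubation with enzyme, 25 min cleavage at room temperature · Detection – AMC fluorescence from Ub-AMC cleavage, excitation 355 nm, emission 460 nm · Benchmarks – no-proteasome wells (full inhibition) and compound-free wells (no inhibition)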
NadD block: inhibitors of Staphylococcus aureus NadD | AID 602399 | hit rate 0.78% among 360,000 | purified NadD enzyme, colorimetric absorbance read-out | inhibition, % at 20 µM; in the data active = inhibition above about 26%
NR3A LBD binder: modulators (binders) of human NR3A ligand-binding domain. NR3A LBD differential scanning fluorimetry, Tm shift; 0% = protein alone, 100% = glycine-bound protein. Tm shift relative to glycine control, % at 25 µM. hit rate 2.5% among 340,000. AID 1259313;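 active = melting temperature shift of at least 10% of the positive control shift, at one fixed dose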
SENP1 FRET inh: SENP1 (human) catalytic domain inhibition; recombinant SENP1 catalytic domain, CyPet-SUMO1-YPet FRET cleavage; hit rate 0.21% among 360,000; inhibition, % at 10 µM; Q9P0U3;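 active = inhibition at least 30% at 10 µM, raw YFP signal under a set limit, fluorescence ratio 0.5 to 1.5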;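 note: 0% = enzyme with DMSO and 100% = no enzyme wells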
Target sequence (Q9P0U3 419-644 limits assumed): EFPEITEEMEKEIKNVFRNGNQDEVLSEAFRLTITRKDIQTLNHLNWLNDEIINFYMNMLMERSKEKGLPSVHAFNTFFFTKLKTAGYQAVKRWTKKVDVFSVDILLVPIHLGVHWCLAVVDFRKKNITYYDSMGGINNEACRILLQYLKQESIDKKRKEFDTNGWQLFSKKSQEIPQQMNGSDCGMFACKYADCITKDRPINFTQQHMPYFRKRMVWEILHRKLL
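System: Recombinant human SENP1 catalytic domain, His6-tagged | Incubation: Enzyme reaction for 50 min at room temperature, dark | Medium: Tris pH 8 with BME, BSA, NP40 and catalase | Also added: 25 nM SUMO1 FRET substrate | Compound: 10 µM single point, 0.5% DMSO | Measured by: FRET fluorescence in CFP and YFP emission channels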
ATG4B inhibitor: blocks human ATG4B protease cleavage of LC3 substrate | inhibition, % at 8.33 µM | Q9Y4P1 | ATG4B cleavage of LC3-PLA2, NBD-HPC fluorescence, 1 h | AID 504462 | hit rate 0.51% among 340,000; in the data active = inhibition above about 40%
Target sequence (Q9Y4P1 whole entry, looked up): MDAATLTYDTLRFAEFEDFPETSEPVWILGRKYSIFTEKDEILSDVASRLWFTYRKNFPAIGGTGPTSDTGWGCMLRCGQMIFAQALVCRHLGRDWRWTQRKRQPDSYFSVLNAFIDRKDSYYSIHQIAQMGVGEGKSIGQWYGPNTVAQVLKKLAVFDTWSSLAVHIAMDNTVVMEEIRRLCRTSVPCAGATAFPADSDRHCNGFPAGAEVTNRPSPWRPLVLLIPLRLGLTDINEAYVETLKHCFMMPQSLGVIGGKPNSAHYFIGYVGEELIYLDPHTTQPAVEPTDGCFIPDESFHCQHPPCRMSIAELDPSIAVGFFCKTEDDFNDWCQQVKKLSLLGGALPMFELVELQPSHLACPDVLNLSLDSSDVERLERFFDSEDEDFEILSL
* marks the source's active call; other numbers are inactive results; i = inactive; · = not tested or not shown.

SMILES | UCH37 DUB inh | NadD block | NR3A LBD binder | SENP1 FRET inh | ATG4B inhibitor
COc1ccc(C=NNC(=O)c2cccnc2)c(C(=O)O)c1OC | 10 | · | · | · | ·
CCOc1ccc(OCc2ccc(C(=O)NN=Cc3ccc[nH]3)cc2)cc1 | -7 | 4 | 19* | 0 | -4
O=C(O)CN1C(=O)/C(=C\c2ccccc2OCc2ccc(F)cc2)SC1=S | 9 | 6 | 4 | 0 | 16
COc1ccc(CNc2oc(-c3cccc4ccccc34)nc2C#N)cc1 | i | -9 | 9 | -22 | -3
CCCc1c(C(=O)N/N=C/C(C)=C/c2ccccc2)nnn1-c1nonc1N | · | 15 | 34* | 4 | -3
CN(C)/N=C/c1ccc([N+](=O)[O-])cc1[N+](=O)[O-] | · | 5 | 1 | 2 | 2
Cc1ccc(/C=C(\CCC(=O)O)c2nc3ccccc3s2)cc1[N+](=O)[O-] | 10 | 6 | 2 | 2 | 20
C=CCn1c(N/N=C/c2ccc(O)cc2)nc2ccccc2c1=O | · | -1 | 12* | 2 | -2
O=C1c2ccccc2C(=O)N1CCOc1cccc(Br)c1 | 6 | -9 | 11* | 0 | 15
C(=NNc1ccc2nncn2n1)c1ccco1 | 12 | · | · | · | ·
COc1ccccc1Nc1nc(-c2ccccc2O)nc2ccccc12 | 4 | 3 | 4 | 0 | 2
C[C@@H]1CN(S(=O)(=O)c2ccc3c(c2)OCCO3)CCN1S(=O)(=O)c1c(F)cccc1F | 2 | -9 | 3 | 2 | 6
N=C1/C(=C\c2coc3ccccc3c2=O)C(=O)N=C2SC(c3ccncc3)=NN12 | -9 | 17 | -1 | -51 | 11
Cc1ccc(S(=O)(=O)N(C)CC(=O)OCC(=O)NC(c2ccccc2)c2ccccc2)cc1 | 1 | -3 | 24* | 1 | -7
CC(=NNc1cc(-c2ccccc2)nc(-c2ccccc2)n1)c1ccc(O)c(C)c1 | -72 | · | · | · | ·
O=C(/C=C/Nc1ccc(Br)cn1)c1cccc(OC(F)F)c1 | 4 | -4 | 14* | -40 | 5
COc1ccc(C=NNc2ncccc2[N+](=O)[O-])c(OC)c1 | 15 | · | · | · | ·
COC(=O)c1ccc(Cn2nc(C(F)(F)F)cc2C)cc1 | 0 | 6 | 17* | 1 | -12
Cc1oc(C=NNC(=O)CN(c2ccccc2Br)S(C)(=O)=O)cc1Br | 0 | · | · | · | ·
O=C(N/N=C/C=C/c1ccccc1)c1ccncc1 | · | 3 | 25* | 1 | 2
Cc1ccc(C2CC2C(=O)NNC(=S)Nc2cccc(Cl)c2)cc1 (stereo not drawn) | 5 | 3 | 11* | 3 | 20
CC1(C)CC(=O)C(C=Nc2cccnc2N=CC2=C(O)CC(C)(C)CC2=O)=C(O)C1 | 2 | · | · | · | ·
CC1CN(c2ccc(C(F)(F)F)cc2[N+](=O)[O-])CCN1S(C)(=O)=O (stereo not drawn) | 0 | -5 | 14* | 1 | -7
COc1ccc(/C=C\C(=O)NCC(=O)NN=Cc2ccc(O)cc2O)cc1 | 7 | · | · | · | ·
Cc1ccc(CSc2nnc(SCC(=O)NN=Cc3ccccc3OCC(=O)O)s2)cc1 | 2 | · | · | · | ·
SMILES | UCH37 DUB inh | NadD block | NR3A LBD binder | SENP1 FRET inh | ATG4B inhibitor
COC(=O)NN=C1CCCc2c(C)cc(C)cc21 | 1 | · | · | · | ·
COc1cc(/C=C/c2[nH]c(=O)[nH]c(=O)c2[N+](=O)[O-])cc([N+](=O)[O-])c1O | 21* | 0 | 0 | 4 | -2
O=C(Nc1ccc(Br)cc1)c1ccco1 | 1 | 1 | -11 | 1 | 2
O=C(NN=Cc1ccco1)c1ccc(NC(=O)C2CC2)cc1 | 7 | · | · | · | ·
Cc1nc2cc(NS(=O)(=O)c3ccccc3F)ccc2s1 | 2 | 0 | -1 | 3 | -1
CC(=NNC(=O)CCCNc1ccc(C)cc1)c1ccccn1 | 5 | · | · | · | ·
O=C(Nc1ccc(Nc2ccccc2)cc1)Nc1ccccc1Cl | 2 | -3 | 18* | 1 | 16
O=C(N/N=C/c1ccc(N2CCOCC2)cc1)c1ccc(NS(=O)(=O)c2cccs2)cc1 | · | -2 | -8 | -10 | -1
COc1ccc(C(=O)Nc2ccc(NC(=O)c3ccccc3OC)nc2)cc1 | -28 | -3 | 25* | 0 | -20
O=C(/C=C/c1ccccc1F)c1cccc([N+](=O)[O-])c1 | 6 | 2 | 19* | 1 | 16
Cc1ccc(OCCSc2nc(NC(C)C)nc(NC(C)C)n2)cc1 | 2 | -1 | 23* | 1 | 12
CN(C)S(=O)(=O)c1ccc(-c2csc(N/N=C/c3ccc(O)cc3)n2)cc1 | · | 38* | 23* | 25 | 6
CCOC(=O)/C=C/[C@H]1CCc2cccc(Cl)c2O1 | 0 | -6 | 15* | 1 | 14
O=C1/C(=C/c2ccncc2)SC(=S)N1Cc1ccccc1 | 5 | 3 | 21* | 2 | 4
COc1ccc(NC(=S)Nc2ccc3snnc3c2)cc1 | 0 | 2 | 28* | 1 | -2
N#CC1=C(N)N2C(=C(C#N)C13CCN(Cc1ccccc1)CC3)Nc1ccccc12 | -21 | -2 | -1 | -89 | -15
C[C@H](CO)N1C[C@H](C)[C@H](CN(C)S(=O)(=O)c2cn(C)cn2)Oc2ccc(NC(=O)Nc3ccc(C(F)(F)F)cc3)cc2CC1=O | 0 | -9 | 3 | -5 | -8
CCC(C(=O)O)N1C(=O)/C(=C/c2cccn2C)SC1=S (stereo not drawn) | 23* | -3 | -3 | -40 | 1
CN(/N=C/c1cc(Cl)ccc1O)C1=NS(=O)(=O)c2ccccc21 | · | 1 | 12* | 5 | -29
COc1ccc2c(Cl)c(C(=O)NN=C3CCCC(=O)C3)sc2c1 | 7 | · | · | · | ·
O=C(CN1CCSCC1)NN=Cc1ccc(F)c(F)c1 | -1 | · | · | · | ·
COC(=O)c1ccc(NC(=O)c2sc3nc(-c4ccccc4)cn3c2C)cc1 | -37 | -2 | 28* | 2 | -21
CCOc1ccc(C=NNC(=O)CN2CCCCCCC2)cc1 | 0 | · | · | · | ·
CC(=O)Nc1ccc(NC(=O)CSc2ccc(-c3cccnc3)nn2)cc1 | -1 | 1 | -5 | 0 | -9
Cc1cc(C)cc(-n2nnc(C(=O)NCc3ccc(Cl)cc3)c2N)c1 | 3 | -9 | 32* | 0 | -9
SMILES | UCH37 DUB inh | NadD block | NR3A LBD binder | SENP1 FRET inh | ATG4B inhibitor
CCn1c(O)c(/C=C2\C=Nc3ccccc32)sc1=O | 1 | -5 | -13 | -21 | 6
CCOC(=O)N=Nc1c2ccccc2c2nc3no[nH]c3nc12 | 7 | 1 | 25* | 2 | -5
N#CCSc1nnc(CNc2cccc(Cl)c2)o1 | 4 | -2 | 14* | 1 | -8
O=C(NC(=S)NNC(=O)c1cc2ccccc2cc1O)c1ccco1 | · | 4 | 11* | -1 | -6
COc1ccc(C=NNC(=O)c2cccc(C(=O)NN=Cc3ccc(OC)cc3)n2)cc1 | i | · | · | · | ·
C/C(C=NNC(=O)c1nnn(-c2nonc2N)c1C(C)C)=C\c1ccco1 | -17 | · | · | · | ·
